Measurements from ChEMBL document CHEMBL4373733, “Reinvestigating the synthesis and efficacy of small benzimidazole derivatives as presequence protease enhancers” (Eur J Med Chem, 2019).
One block for each molecule: values may come before it. The source made the active and inactive calls. The rule behind the calls is not given here.

What was measured:
[1] = target: T1, Presequence protease, mitochondrial (Homo sapiens) (UniProt Q5JRX3); experiment: Agonist activity at recombinant human N-terminal His6-tagged PreP expressed in Escherichia coli expression system assessed as increase in degradation of substrate V at 0.0001 to 10 uM measured every 30 sec for 10 mins by fluorometry
T1 sequence (whole entry): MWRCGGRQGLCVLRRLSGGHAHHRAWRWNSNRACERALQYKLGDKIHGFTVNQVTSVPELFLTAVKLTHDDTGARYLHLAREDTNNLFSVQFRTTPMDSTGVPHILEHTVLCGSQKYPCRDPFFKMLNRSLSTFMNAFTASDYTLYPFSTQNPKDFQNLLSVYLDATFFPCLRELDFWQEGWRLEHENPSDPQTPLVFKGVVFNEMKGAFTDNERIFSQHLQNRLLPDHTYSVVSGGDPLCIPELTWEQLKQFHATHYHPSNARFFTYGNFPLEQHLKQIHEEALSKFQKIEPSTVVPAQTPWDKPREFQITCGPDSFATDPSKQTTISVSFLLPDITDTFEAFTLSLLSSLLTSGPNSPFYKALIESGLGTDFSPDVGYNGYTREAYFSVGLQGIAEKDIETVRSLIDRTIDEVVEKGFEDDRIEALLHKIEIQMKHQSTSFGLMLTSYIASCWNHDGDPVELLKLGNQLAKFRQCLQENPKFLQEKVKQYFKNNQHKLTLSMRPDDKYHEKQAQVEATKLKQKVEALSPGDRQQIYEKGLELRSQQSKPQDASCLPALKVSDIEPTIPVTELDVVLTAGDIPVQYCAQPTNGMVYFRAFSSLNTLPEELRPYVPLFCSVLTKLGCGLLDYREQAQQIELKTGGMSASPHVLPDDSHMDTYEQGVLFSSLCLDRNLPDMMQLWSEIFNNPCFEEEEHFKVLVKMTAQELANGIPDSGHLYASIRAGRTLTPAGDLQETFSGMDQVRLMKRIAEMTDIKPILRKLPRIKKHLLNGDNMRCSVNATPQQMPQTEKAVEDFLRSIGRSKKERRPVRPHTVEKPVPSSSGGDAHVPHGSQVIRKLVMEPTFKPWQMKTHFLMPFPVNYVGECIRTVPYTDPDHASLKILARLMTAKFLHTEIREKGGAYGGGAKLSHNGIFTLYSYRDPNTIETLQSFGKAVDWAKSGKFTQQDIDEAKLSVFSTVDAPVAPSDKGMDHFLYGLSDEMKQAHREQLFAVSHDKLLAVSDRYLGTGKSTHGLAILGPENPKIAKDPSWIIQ
Method in brief: (§1)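 hPreP expressed in E. coli at 25 °C (300μM IPTG, 16 h), purified by Ni-NTA, Source Q and Superdex 200, stored at −80 °C. Reaction: 0.1 μg (or 1 μg) hPreP in 20 mM HEPES pH 8.0, 10 mM MgCl₂, with substrate V (0.1 or 1.4 μg), 200 or 250 μl, room temperature (24–26 °C) or 37 °C. Fluorescence ex 320/em 405 nm. Degradation rate averaged over four independent experiments, mean ± SD.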

[2] = substrate: O=[N+]([O-])c1ccc2nc(-c3cc(Br)ccc3O)n(Cc3cc(Br)ccc3O)c2c1; experiment: Agonist activity at recombinant human N-terminal His6-tagged PreP expressed in Escherichia coli expression system assessed as increase in degradation of substrate V by measuring catalytic rate at 10 uM measured every 30 sec for 10 mins by fluorometry (reference value: 1.4 +/- 0.1 /min); method in brief: as §1
[3] = substrate: Nc1ccc([N+](=O)[O-])cc1/N=C/c1cc(Br)ccc1O; experiment: (§2) Agonist activity at recombinant human N-terminal His6-tagged PreP expressed in Escherichia coli expression system assessed as increase in degradation of substrate V by measuring catalytic rate at 0.1 uM measured every 30 sec for 10 mins by fluorometry (reference value: 1.4 +/- 0.1 /min); method in brief: as §1
[4] = substrate: O=[N+]([O-])c1ccc2nc(-c3cc(Br)ccc3O)n(Cc3cc(Br)ccc3O)c2c1; experiment: as §2; method in brief: as §1
[5] = target: Presequence protease, mitochondrial (Homo sapiens) (UniProt Q5JRX3); experiment: Agonist activity at recombinant human N-terminal His6-tagged PreP expressed in Escherichia coli expression system assessed as increase in degradation of substrate V by measuring catalytic rate at 10 uM measured every 30 sec for 10 mins by fluorometry (reference value: 1.4 +/- 0.1 /min)
[6] = substrate: Nc1ccc([N+](=O)[O-])cc1/N=C/c1cc(Br)ccc1O; experiment: (§3) Agonist activity at recombinant human N-terminal His6-tagged PreP expressed in Escherichia coli expression system assessed as increase in degradation of substrate V by measuring catalytic rate at 1 uM measured every 30 sec for 10 mins by fluorometry (reference value: 1.4 +/- 0.1 /min); method in brief: as §1
[7] = substrate: O=[N+]([O-])c1ccc2nc(-c3cc(Br)ccc3O)n(Cc3cc(Br)ccc3O)c2c1; experiment: as §3; method in brief: as §1
[8] = substrate: Nc1ccc([N+](=O)[O-])cc1/N=C/c1cc(Br)ccc1O; experiment: (§4) Agonist activity at recombinant human N-terminal His6-tagged PreP expressed in Escherichia coli expression system assessed as increase in degradation of substrate V by measuring catalytic rate at 0.01 uM measured every 30 sec for 10 mins by fluorometry (reference value: 1.4 +/- 0.1 /min); method in brief: as §1
[9] = substrate: O=[N+]([O-])c1ccc2nc(-c3cc(Br)ccc3O)n(Cc3cc(Br)ccc3O)c2c1; experiment: as §4; method in brief: as §1

Activity [1]: inactive
Molecule: O=[N+]([O-])c1ccc2nc(-c3cc(Br)ccc3O)n(Cc3cc(Br)ccc3O)c2c1

Activity [1]: inactive
Molecule: O=[N+]([O-])c1ccc2[nH]c(-c3cc(Br)ccc3O)nc2c1

Second part, the molecule before the results:

Molecule: Nc1ccc([N+](=O)[O-])cc1/N=C/c1cc(Br)ccc1O
Activity [1]: inactive

B1: Presequence protease, mitochondrial (Homo sapiens), Q5JRX3 (protein)
chain: T1 sequence (whole entry)
kcat [2]: 0.0233 s⁻¹
kcat [3]: 0.02 s⁻¹
kcat [4]: 0.02 s⁻¹
kcat [5]: 0.0217 s⁻¹
kcat [6]: 0.0217 s⁻¹
kcat [7]: 0.0217 s⁻¹
kcat [8]: 0.0233 s⁻¹
kcat [9]: 0.0183 s⁻¹
